Paper PMC10193968 (Proceedings of the National Academy of Sciences of the …, 2023)

Key:
S. frugiperda males = settings: presence at 1% in synthetic pheromone blends; cited from earlier work
SfruOR5 = assay: Two-electrode voltage-clamp on Xenopus oocytes expressing SfruOR5; format: cell-based, S. frugiperda; settings: 10^–4 M; panel of 13 pheromone compounds; confirms the Drosophila OSN profile
[1] = system: AncOR5_75 V79L_A143T_A204V; format: cell-based; settings: 10^−5 M solution; panel of six S. littoralis pheromone compounds
In short: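 Mutation introduced into the pCS2+ ancestral-receptor plasmid and confirmed by Sanger sequencing. Capped cRNA made with SP6 from NotI-linearized template, coexpressed with SlitOrco in Xenopus oocytes. Two-electrode voltage-clamp inward currents to six compounds at 10^-5 M, diluted from 0.1 M DMSO stocks into Ringer's (HEPES, pH 7.6). Ringer's with 0.01% DMSO as negative control. Tuning compared by principal component analysis.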

SlituOR5 [2] = assay: Single-sensillum recordings on Drosophila at1 OSNs expressing SlituOR5; format: cell-based, S. litura; settings: 10 μg loaded in the stimulus cartridge; panel of 26 pheromone compounds
AncOR75 = format: cell-based, ancestor of S. littoralis and S. litura; settings: doses 10 ng to 100 µg in the stimulus cartridge
In short: (§1)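 Dose–response by single-sensillum extracellular recording from at1 OSNs of flies expressing the receptor transgene instead of Or67d (UAS-Or crossed to Or67d-GAL4). Flies reared at 25 °C, 12 h:12 h light:dark. Stimuli lasted 500 ms, delivered from filter-paper cartridges loaded with 10 ng to 100 µg pheromone diluted in hexane.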

AncOR5_75 = format: cell-based, ancestor of S. littoralis and S. litura; settings: doses 10 ng to 100 µg in the stimulus cartridge
In short: as §1

SlitOR5 = assay: Single-sensillum recordings on Drosophila at1 OSNs expressing SlitOR5; format: cell-based, S. littoralis; settings: 10 μg loaded in the stimulus cartridge; panel of 26 pheromone compounds
In short: (§2)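 Receptor expressed in Drosophila at1 OSNs in place of Or67d (UAS-Or × Or67d-GAL4, double homozygous). Flies kept on cornmeal–yeast–agar at 25 °C, 12 h:12 h light:dark. Single-sensillum extracellular recording with 500 ms stimulation from Pasteur-pipette cartridges holding 10 µg compound (hexane dilution) on filter paper. Panel of 26 pheromone compounds. Active if different from solvent alone (one-way ANOVA, Dunnett's post hoc).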

SlituOR75 = assay: Single-sensillum recordings on Drosophila at1 OSNs expressing SlituOR75; format: cell-based, S. litura; settings: 10 μg loaded in the stimulus cartridge; panel of 26 pheromone compounds
In short: as §2

AncOR5 [3] = assay: Single-sensillum recordings on Drosophila at1 OSNs expressing resurrected AncOR5; format: cell-based, ancestor of S. littoralis and S. litura; settings: 10 μg loaded in the stimulus cartridge; panel of 26 pheromone compounds
SlitOR75 = assay: Single-sensillum recordings on Drosophila at1 OSNs expressing SlitOR75; format: cell-based, S. littoralis; settings: 10 μg loaded in the stimulus cartridge; panel of 26 pheromone compounds
In short: as §2

S. exigua males = settings: cited from earlier work
[4] = system: S. littoralis and S. litura males; settings: detection of the compound; cited from earlier work
SexiOR5 = assay: Two-electrode voltage-clamp on Xenopus oocytes expressing SexiOR5; format: cell-based, S. exigua; settings: 10^–4 M; panel of 13 pheromone compounds; confirms the Drosophila OSN profile
SlituOR5 [5] = assay: Two-electrode voltage-clamp on Xenopus oocytes expressing SlituOR5; format: cell-based, S. litura; settings: 10^–4 M; panel of 13 pheromone compounds; confirms the Drosophila OSN profile
AncOR5 [6] = assay: Two-electrode voltage-clamp on Xenopus oocytes coexpressing AncOR5 and SlitOrco; format: cell-based, ancestor of S. littoralis and S. litura
AncOR5_75_mut8x = format: cell-based; settings: read-out: EC50, AncOR5_75_mut8x; Xenopus oocytes, concentrations 10^–8 to 10^–4 M
S. littoralis males = settings: traps baited with their own sex pheromones; cited from earlier work
S. litura males = settings: traps baited with their own sex pheromones; cited from earlier work

For CC/C=C/CCCCCCCCCCOC(C)=O [(E)-11-14:OAc, (E)-11-tetradecenyl acetate], the “Proportion of males approaching the source in wind tunnel” value (S. frugiperda males) is given as “strongly increased the proportion of males approaching the source”.
For CC/C=C\CCCCCCCCCCOC(C)=O [(Z)-11-14:OAc, (Z)-11-tetradecenyl acetate], the “Response spectrum (inward current), SfruOR5” value (SfruOR5) is given as “best SfruOR5 ligands” and the “Proportion of males approaching the source in wind tunnel” value (S. frugiperda males) is given as “strongly increased the proportion of males approaching the source”.
For C/C=C/C/C=C\CCCCCCCCOC(C)=O [(Z,E)-9,12-14:OAc, (Z,E)-9,12-tetradecadienyl acetate], the “Inward current, triple-mutant V79L_A143T_A204V” value [1] was “narrow tuning”.
For CC/C=C\C=C/CCCCCCCCOC(C)=O [(Z,Z)-9,11-14:OAc, (Z,Z)-9,11-tetradecadienyl acetate], the “Action potential frequency of at1 OSNs expressing SlituOR5” value (SlituOR5 [2]) was “significant yet minor response”, the “Activation threshold / sensitivity, dose–response of AncOR75” value (AncOR75) was “best ligand” and the “Activation threshold / sensitivity, dose–response of AncOR5_75” value (AncOR5_75) was “best ligand”.
With CC/C=C/C=C\CCCCCCCCOC(C)=O [(Z,E)-9,11-14:OAc, (Z,E)-9,11-tetradecadienyl acetate] the “Action potential frequency of at1 OSNs expressing SlituOR5” value (SlituOR5 [2]) was “strong responses”, the “Response spectrum (inward current), SfruOR5” value (SfruOR5) was “can bind” and the “Activation threshold / sensitivity, dose–response of AncOR75” value (AncOR75) was “same activation threshold as AncOR5”. For the same molecule, the “Action potential frequency of at1 OSNs expressing SlitOR5” value (SlitOR5) was “strong responses”, the “Action potential frequency of at1 OSNs expressing SlituOR75” value (SlituOR75) was “low responses” and the “Activation threshold / sensitivity, dose–response of AncOR5_75” value (AncOR5_75) was “same activation threshold as AncOR5”. The “Action potential frequency of at1 OSNs expressing AncOR5” value (AncOR5 [3]) was “responded specifically”, the “Action potential frequency of at1 OSNs expressing SlitOR75” value (SlitOR75) was “low responses” and the “Effect on trap catches of S. exigua males” value (S. exigua males) was “decreases trap catches”. The Male attraction [4] was “necessary and sufficient to trigger male attraction”, the “Response spectrum (inward current), SexiOR5” value (SexiOR5) was “can bind” and the “Response spectrum (inward current), SlituOR5” value (SlituOR5 [5]) was “narrowly tuned”. For the same molecule, the “Inward current, AncOR5” value (AncOR5 [6]; 10^−5 M solution, panel of six S. littoralis pheromone compounds) was “specifically responded”, the EC50 (AncOR5 [6]; read-out: EC50, AncOR5, Xenopus oocytes, concentrations 10^–8 to 10^–4 M) was 1100 nM and the EC50 (AncOR5_75_mut8x) was 400 nM.
In the case of CCCC/C=C\CCCCCCCCO [(Z)-9-14:OH, (Z)-9-tetradecen-1-ol], the “Effect on trap catches of S. littoralis males” value (S. littoralis males) is given as “reduces catches in traps” and the “Effect on trap catches of S. litura males” value (S. litura males) is given as “reduces catches in traps”.
